{"source": "ChEMBL document CHEMBL3593173", "about": "“Discovery of novel N-(5-(tert-butyl)isoxazol-3-yl)-N'-phenylurea analogs as potent FLT3 inhibitors and evaluation of their activity against acute myeloid leukemia in vitro and in vivo” (Bioorg Med Chem, 2015)", "key": {"[1]": {"assay": "Solubility in MeOH solution", "type": "physicochemical"}, "MV4-11 [2]": {"test_system": "MV4-11", "assay": "Cytotoxicity against human MV4-11 cells incubated for 72 hrs by MTT assay", "type": "functional, cell-based", "details": "MV4-11, 72 h", "summary_of_the_method": "(§1)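 Leukemia cells were grown with 10% FBS at 37 °C in 5% CO₂; MV4-11 was kept in IMDM. Cells were seeded at 1–4 × 10⁴ per well, and an equal volume of medium containing increasing inhibitor concentrations was added. MTT was added for 2–4 h, formazan was dissolved in DMSO, and OD was read at 570 nm to derive IC50.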"}, "[3]": {"assay": "Solubility in EtOH solution", "type": "physicochemical"}, "[4]": {"assay": "Cmax in Sprague-Dawley rat at 30 mg/kg, po after 15 mins to 24 hrs by HPLC method", "type": "ADME, organism-based", "set-up": "dose 30 mg/kg, route oral", "details": "in vivo", "summary_of_the_method": "(§2)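 Sprague–Dawley rats (n = 3) fasted overnight, then given a single 30 mg/kg oral gavage dose in 25% PEG400, 5% DMSO and 70% distilled water. Heparinized blood was drawn at 15 min, 30 min, 1, 2, 4, 6, 12 and 24 h, and plasma was separated by centrifugation. Plasma levels were measured by liquid–liquid extraction and HPLC.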"}, "Rattus norvegicus": {"test_system": "Rattus norvegicus", "assay": "Volume of distribution at steady state in Sprague-Dawley rat at 30 mg/kg, po after 15 mins to 24 hrs by HPLC method", "type": "ADME, organism-based", "details": "in vivo", "summary_of_the_method": "as §2"}, "[5]": {"assay": "Clearance in Sprague-Dawley rat at 30 mg/kg, po after 15 mins to 24 hrs by HPLC method", "type": "ADME, organism-based", "details": "in vivo", "summary_of_the_method": "as §2"}, "MV4-11 [6]": {"test_system": "MV4-11", "assay": "Growth inhibition of FLT3-ITD bearing human MV4-11 cells incubated for 72 hrs by MTT assay", "type": "functional, cell-based", "details": "MV4-11, 72 h", "summary_of_the_method": "as §1"}, "K562": {"test_system": "K562", "assay": "Growth inhibition of human K562 cells incubated for 72 hrs by MTT assay", "type": "functional, cell-based", "details": "K562, 72 h", "summary_of_the_method": "as §1"}, "U-937": {"test_system": "U-937", "assay": "Growth inhibition of human U937 cells incubated for 72 hrs by MTT assay", "type": "functional, cell-based", "details": "U-937, 72 h", "summary_of_the_method": "as §1"}, "A549": {"test_system": "A549", "assay": "Growth inhibition of human A549 cells incubated for 72 hrs by MTT assay", "type": "functional, cell-based", "details": "A549, 72 h", "summary_of_the_method": "(§3)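 Non-leukemia lines were grown in RPMI 1640 or DMEM with 10% FBS at 37 °C in 5% CO₂. Cells were seeded at 2–5 × 10³ per well and incubated 24 h, then treated with diluted inhibitors for 72 h. MTT was added for 2–4 h, formazan was dissolved in DMSO, and OD was read at 570 nm to derive IC50.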"}, "MCF7": {"test_system": "MCF7", "assay": "Growth inhibition of human MCF7 cells incubated for 72 hrs by MTT assay", "type": "functional, cell-based", "details": "MCF7, 72 h", "summary_of_the_method": "as §3"}, "[7]": {"assay": "Growth inhibition of human PANC1 cells incubated for 72 hrs by MTT assay", "type": "functional, cell-based", "details": "PANC-1, 72 h", "summary_of_the_method": "as §3"}, "U-251": {"test_system": "U-251", "assay": "Growth inhibition of human U251 cells incubated for 72 hrs by MTT assay", "type": "functional, cell-based", "details": "U-251, 72 h", "summary_of_the_method": "as §3"}, "HepG2": {"test_system": "HepG2", "assay": "Growth inhibition of human HepG2 cells incubated for 72 hrs by MTT assay", "type": "functional, cell-based", "details": "HepG2, 72 h", "summary_of_the_method": "as §3"}, "HCT-116": {"test_system": "HCT-116", "assay": "Growth inhibition of human HCT116 cells incubated for 72 hrs by MTT assay", "type": "functional, cell-based", "details": "HCT-116, 72 h", "summary_of_the_method": "as §3"}, "MV4-11 [8]": {"test_system": "MV4-11", "assay": "Effect on FLT3 protein expression in human MV4-11 cells at 1 to 100 nM incubated for 2 hrs by Western blotting method", "type": "cell-based", "details": "mv4-11, 2 h, 0.1 µM", "summary_of_the_method": "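MV4-11 cells were treated with increasing concentrations for 2 h at 37 °C, washed in ice-cold PBS and lysed in RIPA buffer with 1% protease cocktail. Lysates were cleared at 13,000 rpm for 15 min at 4 °C, run on 5–10% polyacrylamide gels and transferred to PVDF. Blots were probed with anti-FLT3, anti-p-FLT3 and anti-β-actin, then an HRP secondary antibody.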"}, "MV4-11 [9]": {"test_system": "MV4-11", "assay": "Induction of apoptosis in human MV4-11 cells assessed as viable cells at 1 nM incubated for 48 hrs by Annexin V-FITC labeling based flow cytometry (reference value: 86.1%)", "type": "functional", "details": "MV4-11, 48 h, read-out: Activity"}, "MV4-11 [10]": {"test_system": "MV4-11", "assay": "Induction of apoptosis in human MV4-11 cells assessed as early apoptotic cells level at 1 nM incubated for 48 hrs by Annexin V-FITC labeling based flow cytometry (reference value: 3.54%)", "type": "functional"}, "MV4-11 [11]": {"test_system": "MV4-11", "assay": "Induction of apoptosis in human MV4-11 cells assessed as late apoptotic cells level at 1 nM incubated for 48 hrs by Annexin V-FITC labeling based flow cytometry (reference value: 6.61%)", "type": "functional"}, "MV4-11 [12]": {"test_system": "MV4-11", "assay": "Induction of apoptosis in human MV4-11 cells assessed as viable cells at 10 nM incubated for 48 hrs by Annexin V-FITC labeling based flow cytometry (reference value: 86.1%)", "type": "functional", "details": "MV4-11, 48 h, read-out: Activity"}, "MV4-11 [13]": {"test_system": "MV4-11", "assay": "Induction of apoptosis in human MV4-11 cells assessed as early apoptotic cells level at 10 nM incubated for 48 hrs by Annexin V-FITC labeling based flow cytometry (reference value: 3.54%)", "type": "functional"}, "MV4-11 [14]": {"test_system": "MV4-11", "assay": "Induction of apoptosis in human MV4-11 cells assessed as necrotic cells level at 10 nM incubated for 48 hrs by Annexin V-FITC labeling based flow cytometry (reference value: 3.76%)", "type": "functional"}, "MV4-11 [15]": {"test_system": "MV4-11", "assay": "Induction of apoptosis in human MV4-11 cells assessed as viable cells at 100 nM incubated for 48 hrs by Annexin V-FITC labeling based flow cytometry (reference value: 86.1%)", "type": "functional", "details": "MV4-11, 48 h, read-out: Activity"}, "MV4-11 [16]": {"test_system": "MV4-11", "assay": "Induction of apoptosis in human MV4-11 cells assessed as early apoptotic cells level at 100 nM incubated for 48 hrs by Annexin V-FITC labeling based flow cytometry (reference value: 3.54%)", "type": "functional"}, "MV4-11 [17]": {"test_system": "MV4-11", "assay": "Induction of apoptosis in human MV4-11 cells assessed as late apoptotic cells level at 100 nM incubated for 48 hrs by Annexin V-FITC labeling based flow cytometry (reference value: 6.61%)", "type": "functional"}, "MV4-11 [18]": {"test_system": "MV4-11", "assay": "Induction of apoptosis in human MV4-11 cells assessed as necrotic cells level at 100 nM incubated for 48 hrs by Annexin V-FITC labeling based flow cytometry (reference value: 3.76%)", "type": "functional"}, "MV4-11 [19]": {"test_system": "MV4-11", "assay": "Antitumor activity against FLT3-ITD bearing human MV4-11 cells xenografted in orally dosed NOD-SCID mouse assessed as tumor growth inhibition", "type": "functional, organism-based", "summary_of_the_method": "(§4)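 MV4-11 cells in exponential growth were washed three times in serum-free medium, resuspended at 1 × 10⁸ cells/mL and injected subcutaneously into NOD-SCID mice aged 5–6 weeks. At 100–200 mm³, tumors were randomized into 4 groups of 6. Dosing was 10, 30 or 60 mg/kg/d, or vehicle (25% PEG400 plus 5% DMSO in water), by oral gavage once daily. Tumor volume was measured every 3 days, and body weight and toxicity signs were monitored.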"}, "MV4-11 [20]": {"test_system": "MV4-11", "assay": "Antitumor activity against FLT3-ITD bearing human MV4-11 cells xenografted in NOD-SCID mouse assessed as tumor growth inhibition at 10 mg/kg/day, po", "type": "functional", "details": "MV4-11, po, read-out: TGI", "summary_of_the_method": "as §4"}, "Mus musculus": {"test_system": "Mus musculus", "assay": "Toxicity in FLT3-ITD bearing human MV4-11 cells xenografted NOD-SCID mouse assessed as induction of toxicity signs at 10 to 60 mg/kg/day, po", "type": "organism-based", "details": "in vivo", "summary_of_the_method": "as §4"}, "MV4-11 [21]": {"test_system": "MV4-11", "assay": "Induction of apoptosis in FLT3-ITD bearing human MV4-11 cells xenografted in NOD-SCID mouse at 60 mg/kg/day, po qd for 7 days by TUNEL assay"}}, "note": "pIC50: −log10 of the molar value. The source made the active and inactive calls. No cut-off for these calls is given here.", "data": [{"smiles": "COc1ccn2cc(-c3ccc(NC(=O)Nc4cc(C(C)(C)C)on4)cc3)nc2c1", "values": [{"measurement": "solubility", "setting": "[1]", "result": 7460, "unit": "µg/mL"}, {"measurement": "pIC50", "setting": "MV4-11 [2]", "result": 8.55}, {"measurement": "solubility", "setting": "[3]", "result": 3150, "unit": "µg/mL"}, {"measurement": "Cmax", "setting": "[4]", "result": 3290, "unit": "ng/mL"}, {"measurement": "Vdss", "setting": "Rattus norvegicus", "result": 14.12, "unit": "L/kg"}, {"measurement": "CL/F", "setting": "[5]", "result": 33.5, "unit": "mL/min/kg"}, {"measurement": "pIC50", "setting": "MV4-11 [6]", "result": 8.52}, {"measurement": "pIC50", "setting": "K562", "result": "< 4.70"}, {"measurement": "pIC50", "setting": "U-937", "result": "< 4.70"}, {"measurement": "pIC50", "setting": "A549", "result": 5.25}, {"measurement": "pIC50", "setting": "MCF7", "result": "< 4.70"}, {"measurement": "pIC50", "setting": "[7]", "result": "< 4.70"}, {"measurement": "pIC50", "setting": "U-251", "result": "< 4.70"}, {"measurement": "pIC50", "setting": "HepG2", "result": "< 4.70"}, {"measurement": "pIC50", "setting": "HCT-116", "result": "< 4.70"}, {"measurement": "Activity", "setting": "MV4-11 [8]", "result": "Non-toxic"}, {"measurement": "viability at 0.001 µM", "setting": "MV4-11 [9]", "result": 78.7, "unit": "%"}, {"measurement": "Activity", "setting": "MV4-11 [10]", "result": 3.86, "unit": "%"}, {"measurement": "Activity", "setting": "MV4-11 [11]", "result": 12.1, "unit": "%"}, {"measurement": "viability at 0.01 µM", "setting": "MV4-11 [12]", "result": 63.2, "unit": "%"}, {"measurement": "Activity", "setting": "MV4-11 [13]", "result": 7.42, "unit": "%"}, {"measurement": "Activity", "setting": "MV4-11 [14]", "result": 10.8, "unit": "%"}, {"measurement": "viability at 0.1 µM", "setting": "MV4-11 [15]", "result": 54.8, "unit": "%"}, {"measurement": "Activity", "setting": "MV4-11 [16]", "result": 6.88, "unit": "%"}, {"measurement": "Activity", "setting": "MV4-11 [17]", "result": 23, "unit": "%"}, {"measurement": "Activity", "setting": "MV4-11 [18]", "result": 15.3, "unit": "%"}, {"measurement": "TGI", "setting": "MV4-11 [19]", "result": "Dose-dependent effect"}, {"measurement": "inhibition in vivo at 10 mg/kg/day", "setting": "MV4-11 [20]", "result": 51, "unit": "%"}, {"measurement": "Activity", "setting": "Mus musculus", "result": "Non-toxic"}, {"measurement": "Activity", "setting": "MV4-11 [21]", "result": "Active"}]}]}
